In ChEMBL document CHEMBL1759840, “2,3-Substituted quinoxalin-6-amine analogs as antiproliferatives: a structure-activity relationship study” (2011):
Activity calls are given as the source filed them. No cut-off for these calls is given here.

What was measured:
[1] = tested on: U2OS; assay: Growth inhibition of human U2OS cells at 20 uM after 72 hrs by alamar blue assay; type: functional; details: for inhibition of growth at 20 µM: read-out: GI
Procedure, shortened: (§1)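 Single-concentration screen at 20 μM with 72 h exposure across a panel of cancer lines: lung A549, pancreatic AsPC1, colon HT29, breast MDA-MB-231, prostate PC3, ovarian SKOV3 and bone U2OS. Growth inhibition read after 72 h.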

[2] = tested on: PC-3; assay: Induction of apoptosis in human PC3 cells assessed as increase in caspase 3/7 activity at 20 uM after 1 hr by luminescence assay; type: functional, cell-based
Procedure, shortened: (§2)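 Caspase 3/7 induction was followed over time, up to 72 h, in MDA-MB-231 and PC3 cells, with etoposide as positive control.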

[3] = tested on: U2OS; assay: Growth inhibition of human U2OS cells after 72 hrs by alamar blue assay; type: functional
[4] = tested on: ASPC1; assay: Growth inhibition of human AsPC1 cells after 72 hrs by alamar blue assay; type: functional; details: ASPC1, 72 h
[5] = tested on: A549; assay: Growth inhibition of human A549 cells at 20 uM after 72 hrs by alamar blue assay; type: functional; details: for inhibition of growth at 20 µM: A549, 72 h, read-out: GI; procedure, shortened: as §1
[6] = tested on: A549; assay: Growth inhibition of human A549 cells after 72 hrs by alamar blue assay; type: functional; details: A549, 72 h
[7] = tested on: MDA-MB-231; assay: Growth inhibition of human MDA-MB-231 cells at 20 uM after 72 hrs by alamar blue assay; type: functional; details: for inhibition of growth at 20 µM: MDA-MB-231, 72 h, read-out: GI; procedure, shortened: as §1
[8] = tested on: HT-29; assay: Growth inhibition of human HT-29 cells at 20 uM after 72 hrs by alamar blue assay; type: functional; details: for inhibition of growth at 20 µM: HT-29, 72 h, read-out: GI; procedure, shortened: as §1
[9] = tested on: ASPC1; assay: Growth inhibition of human AsPC1 cells at 20 uM after 72 hrs by alamar blue assay; type: functional; details: for inhibition of growth at 20 µM: ASPC1, 72 h, read-out: GI; procedure, shortened: as §1
[10] = tested on: SK-OV-3; assay: Growth inhibition of human SKOV3 cells after 72 hrs by alamar blue assay; type: functional; details: SK-OV-3, 72 h
[11] = tested on: HeLa; assay: Induction of apoptosis in human HeLa cells overexpressing Bad3SA assessed as increase in caspase 3/7 activity at 20 uM after 1 hr by luminescence assay; type: functional, cell-based
[12] = tested on: PC-3; assay: Growth inhibition of human PC3 cells after 72 hrs by alamar blue assay; type: functional; details: PC-3, 72 h
[13] = tested on: HeLa; assay: Induction of Mcl-1 dependent apoptosis in doxycycline-stimulated human HeLa cells assessed as condensed nuclei for 12 hrs using Hoechst dye; type: functional, cell-based
[14] = tested on: PC-3; assay: Growth inhibition of human PC3 cells at 20 uM after 72 hrs by alamar blue assay; type: functional; details: for inhibition of growth at 20 µM: PC-3, 72 h, read-out: GI; procedure, shortened: as §1
[15] = tested on: MDA-MB-231; assay: Induction of apoptosis in human MDA-MB-231 cells assessed as increase in caspase 3/7 activity at 20 uM after 1 hr by luminescence assay; type: functional, cell-based; procedure, shortened: as §2
[16] = tested on: HT-29; assay: Growth inhibition of human HT-29 cells after 72 hrs by alamar blue assay; type: functional; details: HT-29, 72 h
[17] = tested on: SK-OV-3; assay: Growth inhibition of human SKOV3 cells at 20 uM after 72 hrs by alamar blue assay; type: functional; details: for inhibition of growth at 20 µM: SK-OV-3, 72 h, read-out: GI; procedure, shortened: as §1
[18] = tested on: MDA-MB-231; assay: Growth inhibition of human MDA-MB-231 cells after 72 hrs by alamar blue assay; type: functional; details: MDA-MB-231, 72 h
[19] = tested on: HeLa; assay: Induction of apoptosis in human HeLa cells overexpressing Bad3SA assessed as PARP cleavage at 20 uM by Western blotting; type: functional, cell-based

Row | Compound | inhibition of growth at 20 µM [1] [%] | inhibition of growth at 20 µM [5] [%] | inhibition of growth at 20 µM [7] [%] | inhibition of growth at 20 µM [8] [%] | inhibition of growth at 20 µM [9] [%] | inhibition of growth at 20 µM [14] [%] | inhibition of growth at 20 µM [17] [%] | growth inhibition (GI) [1] | growth inhibition (GI) [5] | growth inhibition (GI) [9] | growth inhibition (GI) [17] | also measured
1 | O=C(Nc1ccc(Br)cc1)Nc1ccc2nc(-c3ccco3)c(-c3ccco3)nc2c1 | > 100 | > 100 | > 100 | 88.6 | > 100 | > 100 | 94.9 |  |  |  |  | Activity [2]: Active; GI50 [3]: 10.8 µM; GI50 [4]: 17.3 µM; GI50 [6]: 6.4 µM; GI50 [10]: 16.8 µM; Activity [11]: Active; GI50 [12]: 5.9 µM; Activity [13]: Dose-dependent effect; Activity [15]: Active; GI50 [16]: 12.1 µM; GI50 [18]: 8.4 µM; Activity [19]: Active
2 | O=C(Nc1ccccc1)Nc1ccc2nc(-c3ccco3)c(-c3ccco3)nc2c1 | 59.6 | 54.6 | 31.3 | 52.1 | 9.6 | 70.6 | 24.7 |  |  |  |  | 
3 | S=C(Nc1ccccc1)Nc1ccc2nc(-c3cccs3)c(-c3cccs3)nc2c1 |  |  |  |  |  |  |  | inactive | inactive | inactive | inactive | growth inhibition (GI) [7]: inactive; growth inhibition (GI) [8]: inactive; growth inhibition (GI) [14]: inactive
4 | Cc1ccc(S(=O)(=O)c2c(N)ccc3nc(C)c(C)nc23)cc1 |  |  |  |  |  |  |  | inactive | inactive | inactive | inactive | growth inhibition (GI) [7]: inactive; growth inhibition (GI) [8]: inactive; growth inhibition (GI) [14]: inactive
5 | O=[N+]([O-])c1ccc(NC(=S)Nc2ccc3nc(-c4cccs4)c(-c4cccs4)nc3c2)cc1 | 50.6 |  | 53.3 | 23.9 |  | 19.5 |  |  | inactive | inactive | inactive | 
6 | CC(=O)Nc1ccc2nc(C)c(C)nc2c1 | 31.4 | 23.4 | 25.7 | 31.7 | 26.2 | 21.8 | 4 |  |  |  |  | 
7 | O=C(Nc1ccc2nc(-c3ccco3)c(-c3ccco3)nc2c1)N1CCOCC1 |  | 39.7 | 10.9 | 19.4 |  | 48.9 |  | inactive |  | inactive | inactive | 
